Measurements as given in ChEMBL document CHEMBL4622986, “Synthesis and Anti-HCV Activity of Sugar-Modified Guanosine Analogues: Discovery of AL-611 as an HCV NS5B Polymerase Inhibitor for the Treatment of Chronic Hepatitis C” (J Med Chem, 2020).
The source made the active and inactive calls. The rule behind the calls is not given here.

Tests used:
[1] = Prodrug activation in human hepatocytes assessed as [[(2S,3S,4R,5R)-5-(2-amino-6-oxo-1H-purin-9-yl)-2,4-difluoro-3-hydroxy-4-methyl-tetrahydrofuran-2-yl]methoxy-hydroxy-phosphoryl]phosphono hydrogen phosphate metabolite formation per million cells at 50 uM incubated for 24 hrs by LC-MS/MS analysis; format: ADME, cell-based, Hepatocyte
In short: (§1)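 Primary human hepatocytes (1.5-2 million cells/well) acclimated overnight at 37 °C, 5% CO2, then incubated 24 h with 50 μM extracellular compound. Cells washed with cold 0.9% NaCl and lysed in 70/30 methanol/water. Extract dried and reconstituted, then analysed by LC-MS/MS with an internal standard; reported as pmol per million cells.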

[2] = Selectivity index, ratio of CC50 for human HuH7 cells infected with HCV con1 subgenomic replicon to EC50 for HCV con1 subgenomic replicon; format: toxicity; details: read-out: Ratio CC50/EC50
In short: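 Ratio of CC50 (CellTiter-Blue viability after 3 days) to EC50 (HCV RNA by QRT-PCR). Both were measured in Huh-7 Con1 subgenomic replicon cells in DMEM with 2% FBS and 0.5% DMSO at 37 °C.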

[3] = Prodrug activation in Beagle dog assessed as [[(2S,3S,4R,5R)-5-(2-amino-6-oxo-1H-purin-9-yl)-2,4-difluoro-3-hydroxy-4-methyl-tetrahydrofuran-2-yl]methoxy-hydroxy-phosphoryl]phosphono hydrogen phosphate metabolite formation in liver at 9.69 mg/kg, po measured at 4 hrs post dose by LC-MS/MS analysis; format: ADME, organism-based, Canis lupus familiaris; details: in vivo
In short: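 Male non-naïve beagle dogs (n=2 per time point), fasted overnight, single oral dose of 9.69 mg/kg (5 mg/kg parent nucleoside equivalent) as a solution in 40% PEG400 in water. Animals anesthetized with pentobarbital before liver collection. Liver NTP measured by negative-ion LC-MS/MS against standards spiked into blank liver homogenate.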

[4] = Cytotoxicity against human HuH7 cells infected with HCV con1 subgenomic replicon assessed as reduction in cell viability measured after 3 days by CellTiter-blue cell viability assay; format: cell-based, Huh-7
In short: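 Run in the replicon-bearing Huh-7 cells under the same settings as the antiviral read (DMEM, 2% FBS, 0.5% DMSO, no G418, 37 °C). After 3 days of treatment, viability was read with CellTiter-Blue and CC50 was derived by curve fitting.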

Hepatitis C virus = experiment: Antiviral activity against HCV con1 subgenomic replicon infected in human HuH7 cells assessed as reduction in viral RNA level by qRT-PCR analysis; format: functional, organism-based, Hepacivirus hominis; details: isolate Con1, Huh-7
In short: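 Huh-7 cells carrying a subgenomic Con1 HCV replicon (neomycin phosphotransferase, kept under 0.25 mg/ml G418) were exposed to serially diluted compound in DMEM with 2% FBS and 0.5% DMSO, without G418, at 37 °C. Total RNA was extracted and HCV RNA copies were measured by multiplex QRT-PCR (Taqman). EC50 was obtained by 4-parameter curve fit.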

[5] = Prodrug activation in human hepatocytes assessed as nucleoside monophosphate metabolite formation per million cells incubated for 24 hrs; format: ADME, cell-based, Hepatocyte; in short: as §1
DNA polymerase beta = DNA polymerase beta (Homo sapiens, UniProt P06746); experiment: Inhibition of human DNA polymerase beta at 100 uM using calf DNA as substrate by microbeta scintillation counting method relative to control; details: human DNA polymerase beta enzyme, probe calf DNA
In short: (§2)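 Activated calf thymus DNA served as template for each polymerase, in 50 mM Tris-HCl pH 8.0, 60 mM KCl, 5 mM MgCl2 and 4 mM DTT with 2 μM each of dCTP, dATP and dGTP plus 2.5 μCi 3H-dTTP. Test NTP was at 100 μM. DNA products were precipitated with 20% TCA and counted by microplate scintillation. Results are reported as percent inhibition with standard deviation.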

DNA polymerase alpha = molecular target: T1, DNA polymerase alpha (Homo sapiens, UniProt P09884); experiment: Inhibition of human DNA polymerase alpha at 100 uM using calf DNA as substrate by microbeta scintillation counting method relative to control; details: human DNA polymerase alpha enzyme, probe calf DNA; in short: as §2
T1 sequence (P09884 whole entry): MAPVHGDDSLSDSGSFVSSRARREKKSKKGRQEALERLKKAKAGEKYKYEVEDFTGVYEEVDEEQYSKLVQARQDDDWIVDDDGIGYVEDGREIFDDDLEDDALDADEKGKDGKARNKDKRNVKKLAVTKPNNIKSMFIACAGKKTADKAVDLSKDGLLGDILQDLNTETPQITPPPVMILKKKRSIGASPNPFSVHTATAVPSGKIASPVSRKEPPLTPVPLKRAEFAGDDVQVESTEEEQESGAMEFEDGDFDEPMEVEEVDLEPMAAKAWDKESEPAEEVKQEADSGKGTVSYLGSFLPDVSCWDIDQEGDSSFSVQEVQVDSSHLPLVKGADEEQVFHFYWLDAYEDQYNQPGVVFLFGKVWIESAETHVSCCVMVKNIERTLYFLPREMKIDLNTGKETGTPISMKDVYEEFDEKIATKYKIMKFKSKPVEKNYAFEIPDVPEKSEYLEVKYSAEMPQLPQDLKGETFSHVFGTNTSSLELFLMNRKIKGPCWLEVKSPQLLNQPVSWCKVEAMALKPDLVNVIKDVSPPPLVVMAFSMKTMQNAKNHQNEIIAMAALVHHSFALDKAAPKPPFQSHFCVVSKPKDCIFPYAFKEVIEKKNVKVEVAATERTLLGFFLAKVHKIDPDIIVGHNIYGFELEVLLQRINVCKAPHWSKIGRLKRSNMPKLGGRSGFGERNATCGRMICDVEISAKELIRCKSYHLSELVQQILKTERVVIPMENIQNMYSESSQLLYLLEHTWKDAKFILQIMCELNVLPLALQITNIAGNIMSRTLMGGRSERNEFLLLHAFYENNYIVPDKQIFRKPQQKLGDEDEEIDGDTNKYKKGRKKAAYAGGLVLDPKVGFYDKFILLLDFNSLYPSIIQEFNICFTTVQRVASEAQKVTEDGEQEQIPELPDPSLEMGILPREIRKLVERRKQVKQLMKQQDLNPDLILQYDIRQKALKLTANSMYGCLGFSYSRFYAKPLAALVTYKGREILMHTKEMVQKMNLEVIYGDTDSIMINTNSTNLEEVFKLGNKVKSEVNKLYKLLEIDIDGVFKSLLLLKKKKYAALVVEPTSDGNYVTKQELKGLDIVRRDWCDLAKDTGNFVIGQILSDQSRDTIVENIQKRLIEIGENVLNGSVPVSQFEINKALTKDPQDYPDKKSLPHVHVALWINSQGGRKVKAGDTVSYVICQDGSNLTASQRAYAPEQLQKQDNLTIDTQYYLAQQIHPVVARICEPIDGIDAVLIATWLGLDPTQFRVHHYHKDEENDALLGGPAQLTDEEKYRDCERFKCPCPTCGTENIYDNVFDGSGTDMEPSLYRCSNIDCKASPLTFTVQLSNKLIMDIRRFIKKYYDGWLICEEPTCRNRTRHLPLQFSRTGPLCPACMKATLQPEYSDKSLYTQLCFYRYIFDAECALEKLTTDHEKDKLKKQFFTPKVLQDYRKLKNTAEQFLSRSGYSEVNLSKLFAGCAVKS

Homo sapiens = species on record: Homo sapiens; experiment: Substrate activity at human mitochondrial RNA polymerase assessed as nucleotide incorporation into RNA at 100 uM using [33P]-labeled 5'-UUUUGCCGCGCC-3' and 3'-CGGCGCGGCACGTAAGGG-5' RNA/DNA primer/template by polyacrylamide gel electrophoresis method
In short: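 Single-turnover conditions: 100 nM 33P-labelled RNA/DNA primer/template with 320 nM human mitochondrial RNA polymerase in excess. Each NTP was tested at 100 μM. ATP, UTP and CTP gauged misincorporation opposite the templating CMP. Products were run on 22.5% TBE-urea sequencing gels and bands quantified by phosphorimager.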

[6] = molecular target: RNA-directed RNA polymerase (Hepacivirus hominis) (UniProt O39930); experiment: Inhibition of HCV NS5B RNA-dependent RNA polymerase 10-mer elongation complex assessed as chain termination of RNA synthesis by measuring reduction in 11-mer RNA product formation at 100 uM incubated for 1 min by polyacrylamide gel based method
In short: (§3)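 The NS5B elongation complex was built from 6.5 μM NS5B, 20 μM pGG, 20 μM 20-nt RNA template, 25 μM ATP and 12.5 μM GTP (pH 7.0 buffer, 2 h, 30 °C), giving a 9-mer. It was extended to a 10-mer with 33P-CTP for 30 s, then pelleted, washed and resuspended. The complex was elongated with 100 μM of each NTP in 40 mM Tris pH 7.4, 150 mM NaCl, 2 mM MgCl2 and 5 mM DTT for 1 min at 30 °C. Products were resolved on 22.5% urea PAGE and quantified by phosphorimager.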

DNA polymerase gamma = experiment: Inhibition of human DNA polymerase gamma at 100 uM using calf DNA as substrate by microbeta scintillation counting method relative to control; details: human DNA polymerase gamma enzyme, probe calf DNA; in short: as §2
[7] = molecular target: RNA-directed RNA polymerase (Hepacivirus hominis, UniProt O39930); experiment: Inhibition of HCV NS5B RNA-dependent RNA polymerase activity assessed as reduction in radiolabeled ribonucleotide monophosphates incorporation into RNA using cIRES template measured after 2 hrs by microscintillation counting method
In short: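 Reactions contained 100 nM NS5B, 50 nM cIRES RNA template, 1 μM tritiated CTP, 1 μM ATP, 1 μM GTP and 0.5 μM UTP in 40 mM Tris-HCl pH 8.0, 20 mM NaCl, 3 mM DTT and 4 mM MgCl2, with serially diluted inhibitor. Incubation was 2 h at 30 °C, then TCA precipitation and scintillation counting of acid-insoluble RNA. Values are the mean of n ≥ 2 determinations.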

[8] = molecular target: RNA-directed RNA polymerase (Hepacivirus hominis) (UniProt O39930); experiment: Inhibition of HCV NS5B RNA-dependent RNA polymerase 10-mer elongation complex assessed as chain termination of RNA synthesis by measuring reduction in 20-mer RNA product formation at 100 uM incubated for 1 min in presence of UTP and ATP by polyacrylamide gel based method; in short: as §3
[9] = Inhibition of RNA polymerase 2 in human HeLa cell nuclear extract assessed as reduction in RNA transcription by polyacrylamide gel electrophoresis method; format: cell-based
In short: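 In vitro transcription used HeLa cell nuclear extract. RNA products were resolved on 6% TBE-urea polyacrylamide gels.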

[10] = Cytotoxicity against human HuH7 cells incubated for 8 days by cellTiter-Glo assay; format: cell-based, Huh-7
In short: (§4)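 Cells (1×10^5/well) on collagen I-coated wells, first kept 8 days in recommended medium without drug, then exposed to compound for 8 days with refeeding every other day. Viability read by CellTiter-Glo luminescence; CC50 derived by curve fitting.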

[11] = Cytotoxicity against human A549 cells incubated for 8 days by cellTiter-Glo assay; format: cell-based; in short: as §4
[12] = Cytotoxicity against human U937 cells incubated for 8 days by cellTiter-Glo assay; format: cell-based, U-937; in short: as §4
[13] = Cytotoxicity against human HeLa cells incubated for 8 days by cellTiter-Glo assay; format: cell-based; in short: as §4
[14] = Cytotoxicity against human HepG2 cells incubated for 8 days by cellTiter-Glo assay; format: cell-based; in short: as §4
[15] = Cytotoxicity against human MT4 cells incubated for 8 days by cellTiter-Glo assay; format: cell-based; in short: as §4

RNA-directed RNA polymerase (Hepacivirus hominis), sequence (O39930 1-591): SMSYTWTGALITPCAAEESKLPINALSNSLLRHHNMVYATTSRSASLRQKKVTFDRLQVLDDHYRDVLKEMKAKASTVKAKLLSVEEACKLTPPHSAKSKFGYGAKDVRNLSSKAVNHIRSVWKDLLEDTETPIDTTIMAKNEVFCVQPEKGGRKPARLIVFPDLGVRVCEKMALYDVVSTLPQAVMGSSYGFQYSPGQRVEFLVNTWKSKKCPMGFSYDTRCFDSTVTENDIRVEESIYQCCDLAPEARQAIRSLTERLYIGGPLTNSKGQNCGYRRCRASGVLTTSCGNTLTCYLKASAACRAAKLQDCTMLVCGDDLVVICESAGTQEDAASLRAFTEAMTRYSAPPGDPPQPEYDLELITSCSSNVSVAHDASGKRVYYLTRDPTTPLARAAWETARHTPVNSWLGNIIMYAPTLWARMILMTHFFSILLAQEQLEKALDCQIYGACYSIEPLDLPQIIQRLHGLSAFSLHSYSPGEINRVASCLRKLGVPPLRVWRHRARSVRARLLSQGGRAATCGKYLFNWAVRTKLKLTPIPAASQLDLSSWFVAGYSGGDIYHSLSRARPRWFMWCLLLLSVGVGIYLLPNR
RNA-directed RNA polymerase, sequence (O39930 whole entry): as the sequence (O39930 1-591) above

SMILES	Drug metabolism [1] [pmol]	selectivity ratio [2]	Drug metabolism [3] [µM]	CC50 at 72 h [4] [µM]	EC50 (Hepatitis C virus) [nM]	Drug metabolism [5] [pmol]	inhibition at 100 µM (DNA polymerase beta) [%]	inhibition at 100 µM (DNA polymerase alpha) [%]	Activity (Homo sapiens)	inhibition [6]	inhibition at 100 µM (DNA polymerase gamma) [%]	IC50 [7] [nM]	inhibition [8]	IC50 [9] [µM]	CC50 at 192 h [10] [nM]	CC50 at 192 h [11] [µM]	CC50 at 192 h [12] [nM]	CC50 at 192 h [13] [µM]	CC50 at 192 h [14] [nM]	CC50 at 192 h [15] [nM]
CCOc1nc(N)nc2c1ncn2[C@@H]1O[C@](F)(CO[P@@](=O)(N[C@@H](C)C(=O)OC(C)C)Oc2ccccc2)[C@@H](O)[C@@]1(C)F	321	> 20000	22.3	> 100	5	105	–	–	–	–	–	–	–	–	–	–	–	–	–	–
C[C@]1(F)[C@H](n2cnc3c(=O)[nH]c(N)nc32)O[C@](F)(COP(=O)(O)OP(=O)(O)OP(=O)(O)O)[C@H]1O	–	–	–	–	–	–	16.3	73.2	inactive	inactive	29.8	160	Active	> 100	–	–	–	–	–	–
CCOc1nc(N)nc2c1ncn2[C@@H]1O[C@H](COP(=O)(N[C@@H](C)C(=O)OCC(C)(C)C)Oc2cccc3ccccc23)[C@@H](O)[C@@]1(C)O (some centres undefined)	–	47.1	–	16.4	348	–	–	–	–	–	–	–	–	–	350	7.8	170	13.4	1500	960
CCOc1nc(N)nc2c1ncn2[C@@H]1O[C@](F)(CO[P@](=O)(N[C@@H](C)C(=O)OC(C)C)Oc2ccccc2)[C@@H](O)[C@@]1(C)F	174	> 1700	6.33	> 100	57	67.1	–	–	–	–	–	–	–	–	–	–	–	–	–	–
